Test results published in PubChem BioAssay.
Results filed as inconclusive are left out.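 How the source made its calls, unless noted: active means RAM network inhibition above 8.4% in each of two replicates, 3 SD over the compound average; inconclusive means above 8.4% inhibition in only one replicate; inactive means 8.4% inhibition or less in each replicate.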

Tests used:
[1] = OD615 S. cerevisiae growth inhibition, permissive medium, pilot counter-assay, permissive growth control for S. cerevisiae lifespan shortening project (AID 705;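 active means growth inhibition above 25% in both replicates, a cutoff set 3 SD above the mean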); details: OD615, 24 h, at 10 µM, active compounds read high
Method in brief: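 Timing: 24 h exposure, 30 °C / Material: Saccharomyces cerevisiae strain carrying genetically modified DeaD replicative-lifespan system / Signal: OD at 615 nm / Compound: 10 µM single dose, 0.25% DMSO / Medium: SC raffinose/galactose permissive medium / Evaluation: reduction in yeast growth (OD615)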

[2] = Restrictive medium S. cerevisiae growth inhibition, OD615, pilot screen of yeast lifespan reduction project, restrictive growth control (AID 706;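 active means growth inhibition above a set limit, 3 SD over mean compound inhibition, in both replicates, cut at about 43% in these data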;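 further: modified DeaD lifespan yeast strain shifted to restrictive glucose medium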); details: OD615, 48 h, at 10 µM, active compounds read high
Method in brief: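 System: Engineered S. cerevisiae DeaD strain | Detection: OD615 | Buffer or medium: CSMM-D glucose medium | Doses: 10 µM compound, 0.25% DMSO | Timing: 4 h pre-growth plus 48 h compound exposure, 30 °C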

[3] = viability gain of MRP-1-high H69AR cells under doxorubicin, pilot screen, MRP-1 activator project, CellTiter-Glo, duplicate (AID 807;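 active means viability increase at or above a cutoff of the median across tested compounds plus 3 SD, cut at about 8.5% in these data, passing the limit was not always enough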;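 further: compound pretreatment 18-22 h then 72 h combined with doxorubicin; 0% = doxorubicin alone and 100% = vehicle without doxorubicin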); details: H69AR viability with doxorubicin, CellTiter-Glo luminescence; at 10 µM; active compounds read high
[4] = growth suppression of beta-catenin knockout HCT116, pilot screen, human colon tumor cells (AID 823;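 active means cell viability at or below a set limit in both duplicate runs, the limit being the all-compound median minus 4 SD, cut at about 23% in these data, passing the limit was not always enough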;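 further: 0% = wells killed by 20 µM Hyamine and 100% = untreated DMSO cell wells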); details: CellTiter-Glo, 60 h, at 10 µM, active compounds read low
[5] = growth suppression of PTEN-deleted HCT116, pilot screen, cell-based, HCT116 clonal line, CellTiter-Glo (AID 824;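 active means viability at or below 27.92% in each of two runs, the all-compound median minus 4 SD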;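 further: 0% = 20 µM Hyamine control and 100% = vehicle cell control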); details: 60 h, at 10 µM, active compounds read low
[6] = inhibitors of the yeast RAM network, pilot screen, dse1pr::URA3 reporter, 5-FOA selection (AID 869;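 active means inhibition over a set limit, the all-compound mean plus 3 SD, in both replicate runs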;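 further: 0% = DMSO wells with no growth and 100% = 10 µM 1-NA-PP1 with full growth; RAM network block rescues cells from 5-FOA so hits raise OD615 growth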); details: S. cerevisiae dse1pr::URA3 5-FOA growth, OD615, 2 d; at 10 µM; active compounds read high; strain carries analog-sensitive mutant Cbk1 kinase
[7] = RAM signaling pathway blockade in yeast – S. cerevisiae, Pdr1DBD-CYC8 efflux-inhibited sensitized strain, primary screen (AID 1298);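 further: 0% = DMSO untreated cells without growth and 100% = 10 µM 1-NA-PP1 full growth; higher means more yeast growth rescued from 5-FOA killing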; details: S. cerevisiae cbk1-as DSE1-URA3 strain, 5-FOA growth OD615, 2 d; at 50 µM; active compounds read high

COc1cc(CN2CCN(c3cccc(C)c3C)CC2)cc(Br)c1O
inactive: growth inhibition [1] -4.04% | growth inhibition [2] 0.7% | viability increase [3] -2.57% | viability [4] 80.7% | viability [5] 86.6% | inhibition [6] -0.235% | RAM network inhibition [7] 1.51%

CCOC(=O)c1c(-c2ccc(C)o2)csc1N
inactive: growth inhibition [1] 4.88% | growth inhibition [2] 0.615% | viability increase [3] -2.73% | viability [4] 97% | viability [5] 93.8% | inhibition [6] 1.57% | RAM network inhibition [7] 4.1%

COc1ccc(-n2nnc3c(=O)n(CC(=O)OCc4ccccc4)cnc32)cc1
inactive: growth inhibition [1] 0.92% | growth inhibition [2] 1.45% | viability increase [3] -1.76% | viability [4] 98.7% | viability [5] 99.9% | inhibition [6] 1.19% | RAM network inhibition [7] 6.18%

O=C(Nc1ccc(F)cc1)C1CCCN(S(=O)(=O)c2cccc3cccnc23)C1 (configuration not stated)
inactive: growth inhibition [1] -10.2% | growth inhibition [2] -7.79% | viability increase [3] -0.85% | viability [4] 80.8% | viability [5] 80.3% | inhibition [6] 2.16% | RAM network inhibition [7] 7.62%

O=C(NCc1cccnc1)c1ccc(CS(=O)(=O)c2ccc(Br)cc2)o1
inactive: growth inhibition [1] -8.28% | growth inhibition [2] -13.7% | viability increase [3] -1.28% | viability [4] 95.3% | viability [5] 92.8% | inhibition [6] 0.655% | RAM network inhibition [7] 3.41%

Cc1ccc(C2/C(=C(/O)c3ccccc3)C(=O)C(=O)N2CCN2CCOCC2)o1 (configuration not stated)
inactive: growth inhibition [1] 8.83% | growth inhibition [2] 8.54% | viability increase [3] -1.8% | viability [4] 104% | viability [5] 96.7% | inhibition [6] 0.095% | RAM network inhibition [7] -0.05%

CN1CCN(CCCNC(=O)c2ccc3c(c2)N(Cc2ccccc2)CCS3)CC1
inactive: growth inhibition [1] -2.21% | growth inhibition [2] -12.1% | viability increase [3] -5.47% | viability [4] 64.8% | viability [5] 67.4% | inhibition [6] 0.9% | RAM network inhibition [7] 4.28%

CN(C)S(=O)(=O)c1ccc(-c2ccccc2)cc1
inactive: growth inhibition [1] -6.75% | growth inhibition [2] -4.33% | viability increase [3] 0.02% | viability [4] 91.9% | viability [5] 90.6% | inhibition [6] 0.455% | RAM network inhibition [7] 8.77%

CCN1C(=O)c2ccc(-c3nc4ccccc4c(=O)o3)cc2C1=O
inactive: growth inhibition [1] -8.45% | growth inhibition [2] -0.43% | viability increase [3] -0.05% | viability [4] 99% | viability [5] 94.7% | inhibition [6] 1.71% | RAM network inhibition [7] 3.16%

O=C(Nc1ccc(S(=O)(=O)N2CCCCCC2)cc1)c1ccc(Br)o1
inactive: growth inhibition [1] -4.67% | growth inhibition [2] 0.21% | viability increase [3] -3.03% | viability [4] 69.6% | viability [5] 59.7% | inhibition [6] 2.62% | RAM network inhibition [7] 5.05%

CCC1CC(C)(C(=O)Nc2ccc(S(N)(=O)=O)cc2)OC1=O (configuration not stated)
inactive: growth inhibition [1] -2.94% | growth inhibition [2] 3.6% | viability increase [3] 1.12% | viability [4] 102% | viability [5] 98.1% | inhibition [6] 1.36% | RAM network inhibition [7] 3.69%

CSc1ccccc1NC(=O)c1onc(C)c1Cl
inactive: growth inhibition [1] -5.06% | growth inhibition [2] 10.3% | viability increase [3] -1.83% | viability [4] 95.6% | viability [5] 93.2% | inhibition [6] 1.33% | RAM network inhibition [7] 1.54%

Cc1ccccc1Nc1ncnc2c1cnn2-c1ccccc1
inactive: growth inhibition [1] -4.67% | growth inhibition [2] -4.63% | viability increase [3] -3.78% | viability [4] 86% | viability [5] 84.3% | inhibition [6] -0.23% | RAM network inhibition [7] -0.01%

O=C(CSCC(=O)N1CCOCC1)Nc1ccccc1
inactive: growth inhibition [1] -11.4% | growth inhibition [2] -8.24% | viability increase [3] -0.42% | viability [4] 97.2% | viability [5] 97.8% | inhibition [6] 0.42% | RAM network inhibition [7] 2.75%

CC1(C)NC(C)(C)c2nonc2/C1=N\O
inactive: growth inhibition [1] -15.2% | growth inhibition [2] -9.79% | viability increase [3] 0.39% | viability [4] 99.3% | viability [5] 102% | inhibition [6] 1.34% | RAM network inhibition [7] -0.43%

Cc1csc(NC(=O)C(CC(C)C)NS(=O)(=O)c2ccc3c(c2)oc(=O)n3C)n1 (configuration not stated)
inactive: growth inhibition [1] 2.94% | growth inhibition [2] -3.39% | viability increase [3] -0.77% | viability [4] 103% | viability [5] 106% | inhibition [6] 1.33% | RAM network inhibition [7] 2.74%

CCOC(=O)c1sc(NC(=O)c2ccc3ncsc3c2)nc1C
inactive: growth inhibition [1] -5.17% | growth inhibition [2] 0.14% | viability increase [3] -2.47% | viability [4] 84.2% | viability [5] 82.8% | inhibition [6] 2.75% | RAM network inhibition [7] 5.36%

CCOc1ccccc1N(CC)C(=O)Cn1ncc2c(=O)oc3ccccc3c21
inactive: growth inhibition [1] -11.6% | growth inhibition [2] -7.42% | viability increase [3] -1.85% | viability [4] 95.7% | viability [5] 96.2% | inhibition [6] -0.255% | RAM network inhibition [7] 4.3%

Cc1ccc(C)c2[nH]c(=O)c(CCNC(=O)C(C)C)cc12
inactive: growth inhibition [1] -14.5% | growth inhibition [2] -18.6% | viability increase [3] -0.31% | viability [4] 102% | viability [5] 104% | inhibition [6] 1.83% | RAM network inhibition [7] 2.82%

Cc1cc(NC(=O)c2cc3n(n2)C(C(F)(F)F)CC(c2ccco2)N3)no1 (configuration not stated)
inactive: growth inhibition [1] 5.72% | growth inhibition [2] 5.53% | viability increase [3] -0.69% | viability [4] 98.8% | viability [5] 94.6% | inhibition [6] 0.475% | RAM network inhibition [7] 1.13%

Nc1c(C(=O)c2ccc(Br)s2)oc2ccccc12
inactive: growth inhibition [1] -9.21% | growth inhibition [2] -4.51% | viability increase [3] -5.46% | viability [4] 88.8% | viability [5] 88.7% | inhibition [6] -0.045% | RAM network inhibition [7] 2.7%

Cc1ccc(NC(=O)CN(c2cc(C)cc(C)c2)S(=O)(=O)c2c(C)noc2C)nc1
inactive: growth inhibition [1] -8.61% | growth inhibition [2] -7.12% | viability increase [3] -3.03% | viability [4] 69.4% | viability [5] 70.6% | inhibition [6] 0.895% | RAM network inhibition [7] 7.84%

COc1ccc(C2/C(=C(/O)c3ccc(F)cc3)C(=O)C(=O)N2CCCN(C)C)cc1 (configuration not stated)
inactive: growth inhibition [1] -5.9% | growth inhibition [2] -4.55% | viability increase [3] -2.11% | viability [4] 104% | viability [5] 98.1% | inhibition [6] 0.345% | RAM network inhibition [7] 2.49%

O=C1C(=O)N(CCO)C(c2ccccc2)/C1=C(\O)c1ccccc1 (configuration not stated)
inactive: growth inhibition [1] -18.6% | growth inhibition [2] -8.67% | viability increase [3] 0.49% | viability [4] 99.7% | viability [5] 101% | inhibition [6] 1.29% | RAM network inhibition [7] 0.42%

O=c1c(N2CCOCC2)nsnc1N1CCOCC1
inactive: growth inhibition [1] 8.28% | growth inhibition [2] -6.26% | viability increase [3] -1.68% | viability [4] 106% | viability [5] 95.8% | inhibition [6] 0.59% | RAM network inhibition [7] -2%

O=C(NCc1ccccc1)c1ccc2c(c1)OCCO2
inactive: growth inhibition [1] 3.26% | growth inhibition [2] 5.53% | viability increase [3] -1.83% | viability [4] 101% | viability [5] 101% | inhibition [6] 1.48% | RAM network inhibition [7] 0.51%

CCC(Sc1nncn1C)C(=O)Nc1nnc(-c2ccccc2Cl)s1 (configuration not stated)
inactive: growth inhibition [1] -3.46% | growth inhibition [2] 31.5% | viability increase [3] -0.85% | viability [4] 103% | viability [5] 92.5% | inhibition [6] 1.72% | RAM network inhibition [7] 2.58%

COc1ccc(C2C(C(=O)NCCN(C)C)c3cc(OC)c(OC)cc3C(=O)N2C)cc1OC (configuration not stated)
inactive: growth inhibition [1] -3.47% | growth inhibition [2] -1.52% | viability increase [3] -1.38% | viability [4] 101% | viability [5] 104% | inhibition [6] 1.56% | RAM network inhibition [7] 3.25%

COC(=O)N1CC(C)N(C(=O)OC)CC1C (configuration not stated)
inactive: growth inhibition [1] -8.79% | growth inhibition [2] 3.85% | viability increase [3] -2.14% | viability [4] 95.2% | viability [5] 95.6% | inhibition [6] 0.745% | RAM network inhibition [7] 6.61%

CC1CCCCN1C(=O)CSCC(=O)Nc1nc(-c2cccs2)cs1 (configuration not stated)
inactive: growth inhibition [1] 2.07% | growth inhibition [2] -3.92% | viability increase [3] -4.62% | viability [4] 99.2% | viability [5] 94.6% | inhibition [6] 0.505% | RAM network inhibition [7] 1.69%

CCOc1ccc(C2N(c3ccc(Cl)cc3)C(=O)C3CCCN32)cc1OC (configuration not stated)
inactive: growth inhibition [1] -2.75% | growth inhibition [2] -6.81% | viability increase [3] -1.98% | viability [4] 98.7% | viability [5] 95.8% | inhibition [6] -0.115% | RAM network inhibition [7] 5.42%

CNC(=O)CN1C(=O)CSc2nc(C)cc(C)c21
inactive: growth inhibition [1] -8.87% | growth inhibition [2] -6.29% | viability increase [3] 0.88% | viability [4] 99.9% | viability [5] 97.8% | inhibition [6] 1.83% | RAM network inhibition [7] 1.73%

CCOC(=O)N1CCN(C(=O)c2cn(-c3ccc(C)c(C)c3)c(=O)c3ccccc23)CC1
inactive: growth inhibition [1] -10.6% | growth inhibition [2] -0.85% | viability increase [3] -2.69% | viability [4] 85.6% | viability [5] 94.4% | inhibition [6] 0.51% | RAM network inhibition [7] -0.53%

CC(=O)N1C(C(=O)O)CSC1c1ccc(C)cc1 (configuration not stated)
inactive: growth inhibition [1] 4.69% | growth inhibition [2] 8.76% | viability increase [3] -0.04% | viability [4] 95.3% | viability [5] 95.6% | inhibition [6] -0.43% | RAM network inhibition [7] -1.41%

C=CCNc1nc2c(c(=O)n(C)c(=O)n2C)n1CC
inactive: growth inhibition [1] 1.76% | growth inhibition [2] 3.36% | viability increase [3] -2.38% | viability [4] 107% | viability [5] 99.1% | inhibition [6] 2.24% | RAM network inhibition [7] 3.73%

COc1ccc(N2CCCCn3c2nc2c3c(=O)[nH]c(=O)n2C)cc1
inactive: growth inhibition [1] -18.4% | growth inhibition [2] -15.6% | viability increase [3] -2.97% | viability [4] 90.3% | viability [5] 90.9% | inhibition [6] 1.88% | RAM network inhibition [7] 2.42%
